In the library only some 4.3% were active in any assay of this set; here they are far more common.
APP 5'UTR act: activates APP 5'UTR luciferase reporter; SH-SY5Y APP 5'UTR luciferase reporter, luminescence; zero percent = DMSO vehicle wells; activation, % at 2 µM; 190,000 tested, 1% active; AID 1276;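 active = activation above a set limit, based on mean plus 3 SD of controls, cut at about 140% in these data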
STAT1 act: increases IFN-gamma driven STAT1 reporter signal. activation (% of control), % at 5.5 µM. NIH 3T3 STAT1-luciferase reporter, luminescence; 100% = IFN-gamma alone, no compound. AID 932. 200,000 tested, 2.6% active;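 active = activation above the screen-wide mean activation plus 3 SD, cut at about 130% in these data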;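 note: raw ratio to IFN-gamma control signal so 100% means no change and 0% no light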
FLuc act counter: firefly luciferase counter-screen for stimulation assays; 200,000 tested, under 10 active; ATPlite luciferase biochemical, luminescence, 10 min; 0 = ATP-free wells, 1 = DMSO control; activation factor at 10 µM;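 active = luciferase activation factor, scaled between plate controls, of at least 2 with compound at 10 µM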
Target sequence (P08659 whole entry, looked up): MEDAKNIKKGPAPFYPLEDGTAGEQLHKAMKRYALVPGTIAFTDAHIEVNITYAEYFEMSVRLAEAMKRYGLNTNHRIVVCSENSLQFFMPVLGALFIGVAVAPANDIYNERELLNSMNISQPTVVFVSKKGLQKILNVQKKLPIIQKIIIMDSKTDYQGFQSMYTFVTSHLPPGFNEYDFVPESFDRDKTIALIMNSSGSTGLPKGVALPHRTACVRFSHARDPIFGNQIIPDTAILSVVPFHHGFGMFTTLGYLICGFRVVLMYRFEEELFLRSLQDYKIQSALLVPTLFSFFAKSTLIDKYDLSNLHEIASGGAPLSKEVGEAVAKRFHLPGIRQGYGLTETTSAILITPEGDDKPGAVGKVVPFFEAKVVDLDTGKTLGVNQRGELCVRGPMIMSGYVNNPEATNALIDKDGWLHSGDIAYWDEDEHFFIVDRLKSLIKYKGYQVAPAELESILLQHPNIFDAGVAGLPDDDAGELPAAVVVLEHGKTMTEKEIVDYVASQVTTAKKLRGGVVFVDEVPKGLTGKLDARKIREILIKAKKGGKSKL
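Assay system – cell-free luciferase reagent · Medium – PBS-based ATP solution · Dosing – test compounds dosed from 2 mM stocks in 100% DMSO · Timing – 10 min, room temperature · Technique – light output (luminescence) · Measure – luminescence gain marking luciferase activators · Controls – No-ATP low control, compound-free enzyme-plus-ATP high control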
FLuc inhib CS: inhibits firefly luciferase, flagging false hits in luciferase inhibition screens. P08659. ATPLite firefly luciferase biochemical luminescence, 10 min. inhibition, % at 10 µM. 200,000 tested, 1.5% active. AID 1006;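 active = inhibition above about 50% when tested at 10 µM, limit read from the data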
NF-kB neuron act: NF-kB expression increase, human neuronal cells; fold change at 12.5 µM; 190,000 tested, 1.6% active; NF-kB reporter expression; hits give high values; AID 1239; in the data active = fold change above about 3.3
An asterisk follows results filed as active; . = not tested or not shown.

SMILES | APP 5'UTR act | STAT1 act | FLuc act counter | FLuc inhib CS | NF-kB neuron act
Cc1onc(-c2c(F)cccc2Cl)c1C(=O)NC1CCSC1=O (stereo unspecified) | -3 | 95 | 1 | 0 | 1.1
COC(c1ccccc1)c1nnc(CCC(=O)N(C)CCCC2CCCC2)o1 (stereo unspecified) | 9 | 117 | 1 | -3 | 1.8
Cc1ccc(C(=O)NCCc2csc(C)n2)cc1 | 26 | 110 | 0.4 | 58* | 1.9
Cc1cc(C(=O)Cn2nnc3ccccc3c2=O)c(C)n1-c1ccccc1F | 197* | 129* | 0.1 | 85* | 1.7
Cc1ccc(NC(=O)CCn2cnc3ccccc3c2=O)cc1Cl | -2 | 131* | 1.1 | -5 | 1.2
Cc1cc2nc(-c3ccc(SCC(=O)Nc4ccc5c(c4)OCCO5)nc3)[nH]c2cc1C | 180* | 100 | 0.2 | 81* | 1.4
Cc1cc(Cl)ccc1OCCCC(=O)NCCN1C(=O)S/C(=C\c2cccnc2)C1=O | 11 | 94 | 1 | 0 | 1.4
Cc1nc2sc(-c3ccccc3)cc2c(=O)n1/N=C/N(C)C | 103 | 147* | 0.8 | 21 | 2.4
O=C(Nc1ccc2nc(-c3cccs3)[nH]c2c1)c1cccs1 | 30 | 103 | 0.4 | 61* | 0.55
Cc1cccc2nc(CSc3ncccc3C(=O)O)cn12 | 12 | 98 | 1 | 2 | 0.87
c1ccc(C2=Nc3ccccc3SC2c2nc3ccccc3[nH]2)cc1 (stereo unspecified) | 110 | 128 | 1 | 4 | 6.7*
N/C(=N\OC(=O)c1ccccc1)c1cccnc1 | 76 | 122 | 0.1 | 92* | 1.2
O=C(COC(=O)C1CCN(S(=O)(=O)c2ccc3c(c2)OCCO3)CC1)Nc1cc(C(F)(F)F)ccc1Cl | 21 | 103 | 1 | -3 | 1.1
Nc1ccn(Cc2ccc(F)cc2)n1 | -7 | 102 | 1.1 | -7 | 1.3
O=C(CSC1CC(=O)N(c2ccc(C(=O)O)cc2)C1=O)Nc1ccc(Cl)cc1 (stereo unspecified) | 23 | 98 | 1 | -5 | 1.2
Cc1cccc(NC(=S)NC2CC3CCCC(C2)N3Cc2ccccc2)c1C (stereo unspecified) | 4 | 91 | 1.1 | -6 | 1.3
CCOc1ccc(C(=O)Nc2cccc(C(=O)O)c2C)cc1Cl | 44 | 54 | 0.8 | 19 | 3.5*
CCOc1cc(C2c3c(n[nH]c3C)C(=O)N2c2ccc(C)cc2)ccc1O (stereo unspecified) | 7 | 98 | 1.1 | -9 | 1.1
COc1ccc(/C=C/C(=O)Nc2ccccc2C(F)(F)F)cc1 | 19 | 137* | 0.9 | 6 | 0.91
NNC(=O)c1cc2c(ccc3ccccc32)o1 | 3 | 103 | 1 | 1 | 1.2
COc1ccc(C(=O)NNC(=O)Nc2ccc(Cl)cc2)cc1 | 9 | 106 | 1 | 1 | 1.2
CN1CCC/C1=C/C=C1\SC(=S)NC1=O | 16 | 113 | 0.9 | 8 | 1.8
O=C(CCc1ccccc1)Nc1ccc(F)cc1F | -47 | 109 | 1 | -3 | 1.8
COc1cccc(NC(=S)N/N=C2\CC3CCC2(C)C3(C)C)c1 (stereo unspecified) | 60 | 129* | 1 | 4 | 1.4
COc1ccc(N=Cc2cc3c(cc2O)OC(N)=C(C#N)C3c2ccccc2)cc1 (stereo unspecified) | -30 | 92 | 0.9 | 8 | 2
SMILES | APP 5'UTR act | STAT1 act | FLuc act counter | FLuc inhib CS | NF-kB neuron act
CCc1ccc(OC(=O)c2ccn(CC)n2)cc1 | -8 | 97 | 0.2 | 75* | 1.6
Cc1ccc(C(=O)Nc2ncc3c(Cl)cccc3n2)cc1 | 141* | 122 | 0.1 | 94* | 1.7
CCOc1ccc(-c2ccc(SCC(=O)N3CCN(c4ccccc4)CC3)nn2)cc1 | 9 | 105 | 1 | 4 | 1.4
CC(C)CNC(=O)CC(=O)N/N=C/c1ccc(F)cc1 | 12 | 98 | 1 | 0 | 1.2
Cc1cccc(NC(=O)c2c(C)nn(-c3ccccc3)c2Cl)c1 | 40 | 116 | 0.9 | 12 | 1.9
CCOC(=O)c1cc(-c2ccccc2)sc1NC(=O)CC | -14 | 98 | 1 | -3 | 1.2
COC(=O)CSc1nc2cc(OC)ccc2cc1C#N | 155* | 142* | 0.9 | 6 | 14*
Cc1ccc(C2=C/C(=C/c3cccs3)C(=O)O2)cc1 | -2 | 114 | 0.1 | 85* | 0.9
O=C(Nc1nc2ccc(Cl)cc2s1)C1CCCO1 (stereo unspecified) | 102 | 144* | 0.9 | 14 | 4.6*
CC(C)C(=O)Nc1ccc(NC(=O)c2ccccc2Cl)nc1 | 33 | 132* | 0.7 | 31 | 1.9
COc1cccc(COCC(O)Cn2cnc3cc(C)c(C)cc32)c1 (stereo unspecified) | 3 | 88 | 1.1 | -7 | 1
CCn1c(SCC(=O)NCc2ccco2)nc2ccccc2c1=O | -11 | 95 | 1 | 1 | 1.1
COc1ccc(C(=O)Nc2scc(-c3ccc(Cl)cc3Cl)c2C(N)=O)cc1 | 80 | 148* | 1 | 4 | 1.1
FC(F)(F)c1cnc(-c2cnc(-c3ccccn3)nc2)c(Cl)c1 | 121 | 108 | 0.4 | 64* | 1.1
CCCCOc1ccc([N+](=O)[O-])cc1C(=O)O | -2 | 98 | 1.1 | -8 | 0.96
Cc1ccccc1NC(=O)c1ccc([N+](=O)[O-])o1 | 2 | 100 | 1 | -3 | 3.3*
Cc1ccc2nc(-c3cccc(S(=O)(=O)N(C)C)c3)cn2c1 | 69 | 136* | 0.7 | 33 | 2.4
c1csc(CSc2nc3ccccc3s2)c1 | 55 | 145* | 0.8 | 16 | 2.8
Cc1nc(-c2ccccc2)sc1-c1nc(-c2ccncc2)ncc1S(=O)(=O)c1ccccc1 | 0 | 93 | 1 | -3 | 0.81
O=C(NCc1cccs1)c1cc(-c2cccs2)on1 | 76 | 138* | 1 | 2 | 2.3
Cc1ccc(C2=NNC3(CCOC(C)(C)C3)S2)cc1 (stereo unspecified) | 178* | 114 | 1 | 4 | 2.9
Cc1cc(C)nc(N/N=C2/CCCC/C2=C\c2ccccc2)n1 | 11 | 105 | 1 | -1 | 0.87
COc1ccc(N2C(=O)c3ccccc3NC23CCCCC3)cc1 | 135 | 135* | 0.7 | 32 | 3.1
COc1ccc(NC(=O)Nc2ccccc2C(N)=O)cc1 | -10 | 114 | 0.2 | 84* | 1.1
COc1cc(N/N=C(\C)c2ccc(N)cc2)nc(-c2ccccc2)n1 | -5 | 108 | 0.8 | 18 | 1.1
SMILES | APP 5'UTR act | STAT1 act | FLuc act counter | FLuc inhib CS | NF-kB neuron act
COc1ccc(-c2noc(COc3ccc4c(c3)OCO4)n2)cc1OC | 0 | 98 | 0.9 | 6 | 1.2
COc1ccc(/C=C/C(=O)Nc2ccccc2C(=O)O)cc1OC | 51 | 123 | 0.5 | 54* | 0.82
CCCCn1c(N)c(N(CC)C(=O)CCc2ccccc2)c(=O)[nH]c1=O | 0 | 98 | 1.1 | -8 | 0.96
Oc1ccc(Cl)cc1C1=NNC(c2ccc(Cl)cc2)C1 (stereo unspecified) | 55 | 130* | 1 | 2 | 1.3
Cc1ccc(C(=O)COC(=O)c2cccs2)cc1 | 198* | 77 | 0.1 | 92* | 7.5*
CN(C)/C=C/C(=O)c1ncc(C(F)(F)F)cc1Cl | 1 | 106 | 1 | -4 | 0.99
CCOc1cc(/C=N/Nc2ncnc(Cl)c2N)ccc1O | 26 | 120 | 0.3 | 65* | 1.6
Cc1cc(N2CCCCC2)n2nc(C)c(-c3ccccc3)c2n1 | 1 | 108 | 1 | -1 | 1.4

Source: PubChem BioAssay
